Source: article PMC6309961 (The Journal of pharmacy and pharmacology, 2017)

Experiments:
Type in all cases: biochemical
[1] = biological target: CYP2E1 (Homo sapiens, UniProt P05181); assay: index substrate turnover in pooled HLM, HPLC; settings: for IC50: human, microsomes
[2] = biological target: T1, CYP2B6 (Homo sapiens, UniProt P20813); assay: index substrate turnover in pooled HLM, HPLC; settings: microsomes
T1 sequence (P20813 1-491): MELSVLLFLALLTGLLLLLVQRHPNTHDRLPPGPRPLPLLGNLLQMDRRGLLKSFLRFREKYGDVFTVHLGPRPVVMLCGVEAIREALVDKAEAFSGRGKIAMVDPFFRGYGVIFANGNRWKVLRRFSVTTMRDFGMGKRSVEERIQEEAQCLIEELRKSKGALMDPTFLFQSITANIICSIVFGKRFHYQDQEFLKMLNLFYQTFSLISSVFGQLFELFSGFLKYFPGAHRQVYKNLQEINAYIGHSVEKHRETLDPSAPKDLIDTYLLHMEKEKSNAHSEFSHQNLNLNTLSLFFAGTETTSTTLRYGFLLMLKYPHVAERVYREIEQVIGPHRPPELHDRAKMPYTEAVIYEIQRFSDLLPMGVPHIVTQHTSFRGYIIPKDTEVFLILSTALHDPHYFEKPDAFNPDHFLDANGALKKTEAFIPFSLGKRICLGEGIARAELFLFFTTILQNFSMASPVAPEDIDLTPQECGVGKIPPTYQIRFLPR
Procedure, shortened: (§1)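 Pooled HLMs (53 donors) in 50 mm phosphate pH 7.5 with 5 mm MgCl2, 0.5 mm NADP and an isocitrate/isocitric dehydrogenase regenerating system. Test compound at 0–600 μm (eight levels) was dried, reconstituted in 1% methanol, with or without 20-min 37°C preincubation. Substrates: phenacetin (1A2), bupropion (2B6), taxol (2C8), dextromethorphan (2D6). Acetonitrile stop (acidified for 2B6) with IS; HPLC-UV/fluorescence; duplicates; hyperbolic nonlinear-regression IC50.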

[3] = biological target: T2, UGT1A6 (Homo sapiens, UniProt P19224); assay: glucuronidation of index substrate in pooled HLM, HPLC-UV; settings: without preincubation; pH 7.5, 10 mM UDPGA, alamethicin
T2 sequence (P19224 27-532): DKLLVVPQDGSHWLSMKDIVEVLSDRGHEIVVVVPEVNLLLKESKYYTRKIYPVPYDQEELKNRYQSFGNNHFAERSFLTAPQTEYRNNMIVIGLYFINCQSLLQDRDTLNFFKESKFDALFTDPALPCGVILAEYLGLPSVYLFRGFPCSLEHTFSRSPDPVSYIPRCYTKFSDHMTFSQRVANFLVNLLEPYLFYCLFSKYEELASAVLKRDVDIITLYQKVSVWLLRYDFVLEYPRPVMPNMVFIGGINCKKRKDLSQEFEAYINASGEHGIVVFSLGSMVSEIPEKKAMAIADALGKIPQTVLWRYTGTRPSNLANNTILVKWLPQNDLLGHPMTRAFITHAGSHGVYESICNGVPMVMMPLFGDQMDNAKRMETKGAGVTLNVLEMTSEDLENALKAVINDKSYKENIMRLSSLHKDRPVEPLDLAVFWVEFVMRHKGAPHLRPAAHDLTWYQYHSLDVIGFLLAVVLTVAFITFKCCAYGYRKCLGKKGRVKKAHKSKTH

[4] = biological target: T3, CYP2C8 (Homo sapiens, UniProt P10632); assay: index substrate turnover in pooled HLM, HPLC; settings: microsomes
T3 sequence (P10632 1-490): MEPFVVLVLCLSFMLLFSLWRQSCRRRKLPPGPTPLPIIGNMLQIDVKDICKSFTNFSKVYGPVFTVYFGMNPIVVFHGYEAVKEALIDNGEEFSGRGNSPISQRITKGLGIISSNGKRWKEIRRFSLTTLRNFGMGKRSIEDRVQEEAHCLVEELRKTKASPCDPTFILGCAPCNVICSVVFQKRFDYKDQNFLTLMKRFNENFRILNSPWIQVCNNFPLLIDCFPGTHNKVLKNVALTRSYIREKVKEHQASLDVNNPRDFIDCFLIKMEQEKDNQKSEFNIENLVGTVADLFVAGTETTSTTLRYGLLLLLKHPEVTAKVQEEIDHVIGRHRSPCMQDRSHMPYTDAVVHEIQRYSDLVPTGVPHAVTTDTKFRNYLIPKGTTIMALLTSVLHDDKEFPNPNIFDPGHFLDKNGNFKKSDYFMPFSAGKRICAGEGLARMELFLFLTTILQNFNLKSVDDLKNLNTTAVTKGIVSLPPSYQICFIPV
Procedure, shortened: as §1

[5] = biological target: CYP2C9 (Homo sapiens, UniProt P11712); assay: index substrate turnover in pooled HLM, HPLC; settings: microsomes
CYP2C9, sequence (P11712 whole entry): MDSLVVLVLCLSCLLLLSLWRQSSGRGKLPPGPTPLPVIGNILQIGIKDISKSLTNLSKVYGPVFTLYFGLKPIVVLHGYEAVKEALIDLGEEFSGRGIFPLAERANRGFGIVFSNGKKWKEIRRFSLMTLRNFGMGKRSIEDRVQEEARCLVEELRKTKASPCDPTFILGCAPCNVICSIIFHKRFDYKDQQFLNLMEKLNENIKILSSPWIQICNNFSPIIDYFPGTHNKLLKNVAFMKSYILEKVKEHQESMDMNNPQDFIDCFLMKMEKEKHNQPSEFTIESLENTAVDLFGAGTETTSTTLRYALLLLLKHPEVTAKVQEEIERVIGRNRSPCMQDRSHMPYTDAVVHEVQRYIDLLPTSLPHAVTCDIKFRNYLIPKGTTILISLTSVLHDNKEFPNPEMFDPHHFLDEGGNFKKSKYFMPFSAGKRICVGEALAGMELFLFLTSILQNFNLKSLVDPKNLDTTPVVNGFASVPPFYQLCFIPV

[6] = biological target: T4, CYP1A2 (Homo sapiens, UniProt P05177); assay: index substrate turnover in pooled HLM, HPLC; settings: microsomes
T4 sequence (P05177 2-516): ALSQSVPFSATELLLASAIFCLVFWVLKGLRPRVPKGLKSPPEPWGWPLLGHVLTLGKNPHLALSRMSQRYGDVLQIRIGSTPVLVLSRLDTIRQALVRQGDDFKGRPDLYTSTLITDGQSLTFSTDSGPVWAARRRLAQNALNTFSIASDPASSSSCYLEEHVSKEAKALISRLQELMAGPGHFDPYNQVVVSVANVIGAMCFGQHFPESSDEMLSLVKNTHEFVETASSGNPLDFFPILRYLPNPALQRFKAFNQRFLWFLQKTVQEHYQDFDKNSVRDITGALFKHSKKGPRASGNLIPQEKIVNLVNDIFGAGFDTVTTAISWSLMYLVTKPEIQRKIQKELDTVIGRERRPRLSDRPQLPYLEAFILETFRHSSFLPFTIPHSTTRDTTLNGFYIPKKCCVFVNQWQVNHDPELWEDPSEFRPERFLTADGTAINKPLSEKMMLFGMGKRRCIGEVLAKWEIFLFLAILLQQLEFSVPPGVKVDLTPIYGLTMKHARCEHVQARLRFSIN
Procedure, shortened: as §1

[7] = biological target: T5, UGT2B15 (Homo sapiens, UniProt P54855); assay: glucuronidation of index substrate in pooled HLM, HPLC-UV; settings: without preincubation; pH 7.5, 10 mM UDPGA, alamethicin
T5 sequence (P54855 24-530): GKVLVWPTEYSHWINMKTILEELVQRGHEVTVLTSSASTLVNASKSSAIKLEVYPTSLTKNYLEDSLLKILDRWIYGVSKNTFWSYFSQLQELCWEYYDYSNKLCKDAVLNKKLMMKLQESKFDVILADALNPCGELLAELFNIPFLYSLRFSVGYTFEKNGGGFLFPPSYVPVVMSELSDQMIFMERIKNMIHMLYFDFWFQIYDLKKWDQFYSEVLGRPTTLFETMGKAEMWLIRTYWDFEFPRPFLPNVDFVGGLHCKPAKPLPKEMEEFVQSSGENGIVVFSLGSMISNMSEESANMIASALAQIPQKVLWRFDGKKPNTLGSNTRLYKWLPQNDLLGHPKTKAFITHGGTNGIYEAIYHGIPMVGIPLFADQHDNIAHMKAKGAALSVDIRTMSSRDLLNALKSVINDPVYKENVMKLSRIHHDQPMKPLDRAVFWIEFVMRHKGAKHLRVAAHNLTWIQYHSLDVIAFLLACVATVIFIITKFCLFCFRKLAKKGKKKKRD
Procedure, shortened: (§2)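 Pooled HLMs (53 donors, 50–500 μg/ml) in 50 mm phosphate pH 7.5 with 5 mm MgCl2 and alamethicin […]. Test compound at 0–250 μm (seven levels) was dried, reconstituted in 1% methanol and not preincubated. Reactions started with UDPGA (10 mm final). Substrates: AZT (UGT2B7), oxazepam (UGT2B15). Acetonitrile stop (acidified for UGT2B7) with IS; HPLC-UV; duplicates; IC50 by nonlinear regression.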

[8] = biological target: T6, UGT2B7 (Homo sapiens, UniProt P16662); assay: as above; settings: without preincubation; pH 7.5, 10 mM UDPGA, alamethicin
T6 sequence (P16662 24-529): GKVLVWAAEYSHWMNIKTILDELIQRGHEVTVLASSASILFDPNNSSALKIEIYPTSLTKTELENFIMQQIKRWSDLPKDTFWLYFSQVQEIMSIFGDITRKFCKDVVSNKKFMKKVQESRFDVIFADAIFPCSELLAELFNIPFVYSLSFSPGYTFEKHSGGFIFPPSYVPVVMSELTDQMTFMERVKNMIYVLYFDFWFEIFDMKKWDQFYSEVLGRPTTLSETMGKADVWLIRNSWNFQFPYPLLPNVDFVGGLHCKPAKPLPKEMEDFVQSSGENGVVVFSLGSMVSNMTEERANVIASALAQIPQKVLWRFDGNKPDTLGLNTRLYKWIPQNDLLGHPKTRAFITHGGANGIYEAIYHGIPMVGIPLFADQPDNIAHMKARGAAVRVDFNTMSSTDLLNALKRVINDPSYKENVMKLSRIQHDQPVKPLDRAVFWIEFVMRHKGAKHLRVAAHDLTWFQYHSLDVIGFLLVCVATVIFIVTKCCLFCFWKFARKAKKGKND
Procedure, shortened: as §2

[9] = biological target: CYP2C19 (Homo sapiens, UniProt P33261); assay: index substrate turnover in pooled HLM, HPLC; settings: microsomes
CYP2C19, sequence (P33261 whole entry): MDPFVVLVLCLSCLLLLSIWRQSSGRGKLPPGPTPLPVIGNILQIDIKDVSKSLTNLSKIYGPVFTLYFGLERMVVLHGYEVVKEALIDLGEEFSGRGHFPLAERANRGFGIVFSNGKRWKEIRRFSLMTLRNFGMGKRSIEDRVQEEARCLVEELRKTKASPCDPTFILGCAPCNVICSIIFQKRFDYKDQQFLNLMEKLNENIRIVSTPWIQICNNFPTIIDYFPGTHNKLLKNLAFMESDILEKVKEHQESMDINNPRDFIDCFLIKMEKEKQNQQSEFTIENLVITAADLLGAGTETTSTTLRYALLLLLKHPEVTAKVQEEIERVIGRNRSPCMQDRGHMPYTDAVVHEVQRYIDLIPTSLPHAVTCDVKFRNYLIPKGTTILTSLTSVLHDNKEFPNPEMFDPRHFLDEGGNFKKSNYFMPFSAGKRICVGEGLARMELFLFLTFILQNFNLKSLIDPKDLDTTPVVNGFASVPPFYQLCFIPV

[10] = biological target: CYP2D6 (Homo sapiens, UniProt P10635); assay: index substrate turnover in pooled HLM, HPLC; settings: microsomes
CYP2D6, sequence (P10635 whole entry): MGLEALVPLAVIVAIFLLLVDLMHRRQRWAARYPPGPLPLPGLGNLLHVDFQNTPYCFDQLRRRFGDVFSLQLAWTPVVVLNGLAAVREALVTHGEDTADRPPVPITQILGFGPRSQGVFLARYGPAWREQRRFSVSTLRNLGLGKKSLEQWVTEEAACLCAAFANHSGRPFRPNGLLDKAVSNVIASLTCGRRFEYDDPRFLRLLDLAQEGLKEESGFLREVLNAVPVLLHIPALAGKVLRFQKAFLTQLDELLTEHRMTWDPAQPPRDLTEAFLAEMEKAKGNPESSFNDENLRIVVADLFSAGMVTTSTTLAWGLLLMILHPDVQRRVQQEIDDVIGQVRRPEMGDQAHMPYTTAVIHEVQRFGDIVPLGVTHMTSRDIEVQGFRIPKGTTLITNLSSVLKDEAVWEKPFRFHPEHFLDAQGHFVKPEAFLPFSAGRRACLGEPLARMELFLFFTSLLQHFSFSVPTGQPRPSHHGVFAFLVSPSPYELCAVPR
Procedure, shortened: as §1

[11] = without preincubation, 37 °C, solvent effect

CYP2E1, sequence (P05181 whole entry): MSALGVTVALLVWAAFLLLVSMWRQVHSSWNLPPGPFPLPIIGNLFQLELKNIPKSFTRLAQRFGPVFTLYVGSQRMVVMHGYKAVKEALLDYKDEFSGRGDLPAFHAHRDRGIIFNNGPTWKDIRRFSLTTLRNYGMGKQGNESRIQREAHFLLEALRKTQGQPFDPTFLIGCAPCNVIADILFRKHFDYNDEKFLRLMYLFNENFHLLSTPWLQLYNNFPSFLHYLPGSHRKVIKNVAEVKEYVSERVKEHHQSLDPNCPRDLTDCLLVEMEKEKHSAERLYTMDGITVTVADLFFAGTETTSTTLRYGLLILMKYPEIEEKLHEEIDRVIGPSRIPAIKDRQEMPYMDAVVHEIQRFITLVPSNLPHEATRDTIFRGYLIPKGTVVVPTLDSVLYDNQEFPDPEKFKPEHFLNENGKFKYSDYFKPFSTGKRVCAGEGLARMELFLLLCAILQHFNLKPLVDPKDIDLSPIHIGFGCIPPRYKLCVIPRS

DMSO / W/O (%) [1, 11] | IC50 [1] | IC50 [2] | IC50 [3] | IC50 [4] | IC50 [5] | IC50 [6] | IC50 [7] | IC50 [8] | IC50 [9] | IC50 [10] | MEOH / W/O (%) [1, 11] | Structure (SMILES)
0.06 % (v/v) | – | – | – | – | – | – | – | – | – | – | – | C[S+](C)[O-] [DMSO]
– | 89.3 µM | 103 µM | > 250 µM | 2.5 µM | 28.9 µM | 3.5 µM | > 250 µM | > 250 µM | 47.9 µM | 153 µM | – | O=c1cc(-c2ccc(O)c(O)c2)oc2cc(O)cc(O)c12 [luteolin]
– | – | – | – | – | – | – | – | – | – | – | 0.63 % (v/v) | CO [methanol]
– | 66.2 µM | 89.2 µM | – | 2.4 µM | – | 5.2 µM | > 250 µM | – | 140 µM | 234 µM | – | O=c1c(O)c(-c2ccc(O)c(O)c2)oc2cc(O)cc(O)c12 [quercetin]
